Results on six compounds are retold here after ChEMBL document CHEMBL1154281 (J Med Chem, 2009).

Data set [1] has as its target T1, Type-1 angiotensin II receptor (Homo sapiens) (UniProt P30556).
T1 sequence (whole entry): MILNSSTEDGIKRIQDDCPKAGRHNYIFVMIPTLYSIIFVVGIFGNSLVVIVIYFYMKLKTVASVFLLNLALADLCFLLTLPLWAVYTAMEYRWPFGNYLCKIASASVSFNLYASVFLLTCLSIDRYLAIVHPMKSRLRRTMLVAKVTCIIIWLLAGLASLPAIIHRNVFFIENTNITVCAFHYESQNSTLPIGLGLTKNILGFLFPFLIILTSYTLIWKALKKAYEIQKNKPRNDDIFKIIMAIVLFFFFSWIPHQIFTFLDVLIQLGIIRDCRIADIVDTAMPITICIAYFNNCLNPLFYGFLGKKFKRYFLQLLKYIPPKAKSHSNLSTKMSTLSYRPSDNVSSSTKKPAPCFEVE
The experiment in a line: Displacement of [3H]valsartan from human recombinant AT1 receptor expressed in CHO cells at 10 uM after 40 mins by liquid scintillation counting. The class given is cell-based. In a few lines:
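Intact CHO-AT1 cells, human AT1 receptor stably expressed, prewashed in PBS, then 15 min in DMEM at 37 °C. Test agent at 10^-5 M with [3H]Valsartan (final 1.5 nM) for 40 min at 37 °C. Nonspecific binding with 1 μM Candesartan. Specific binding reported as percent of control, binding in medium only. Cell-bound radioactivity solubilized in 0.2 M NaOH and counted.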

Data set [2] is described as follows: Metabolic stability in CHOK1 cells harboring endogenous IRAP at 0.1 to 10000 nM pretreated for 40 mins by [3H]angiotensin 4 competition binding assay in absence of chelator EDTA and 1, 10-phenantroline. The class given is ADME, cell-based, Cricetulus griseus. The settings on record: chinese hamster, cho-k1, 40 min, 10 µM. In a few lines: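 Membrane homogenates of CHO-K1 cells carrying endogenous IRAP, equivalent to 4×10^5 cells, in 50 mM Tris-HCl pH 7.4 assay buffer. Preincubated 40 min at 37 °C with compound, no chelator added. [3H]Ang IV (final 3 nM) then added for 30 min at 37 °C. Nonspecific binding with 10 μM Ang IV. Filtered on BSA-presoaked GF/B filters and counted. Specific binding given as percent of control.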

The target in data set [3] is T2, Type-1 angiotensin II receptor (Homo sapiens, UniProt P30556).
T2 sequence (P30556 whole entry): T1 sequence (whole entry)
The data set is described as follows: Displacement of [3H]valsartan from human recombinant AT1 receptor expressed in CHO cells after 40 mins by liquid scintillation counting. The class given is cell-based. In a few lines:
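CHO cells stably expressing human AT1 receptor, washed twice in PBS at room temperature, then 15 min in DMEM at 37 °C. Competition with [3H]Valsartan (final 1.5 nM) over a full dose range for 40 min at 37 °C. Nonspecific binding defined with 1 μM Candesartan. Cells washed 3× in cold PBS and lysed in 0.2 M NaOH before scintillation counting. IC50 by nonlinear regression, Ki by Cheng–Prusoff.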
A general note: Loss of bound radioactivity is the signal in a displacement assay; it reports binding, not function.

The source made the active and inactive calls. The calls are words filed in the database; no cut-off is given here. Numbered stars: 1 amine (or outer) side, 2 acyl side, 3 side chain; on linkers, the order of the positions; unused ones are H or OH. Square brackets hold non-standard residues; d marks the D form. Peptide text beside a SMILES is read from it. X1 = O=C([C@@H]1Cc2nc[nH]c2CN1[*:1])[*:2]; Tic = O=C(O)[C@@H]1Cc2ccccc2CN1

Take `CC[C@H](C)[C@H](NC(=O)[C@H](Cc1ccc(O)cc1)NC(=O)[C@@H](N)C(C)C)C(=O)N[C@H]1Cc2c([nH]c3ccccc23)CN(CC(=O)N[C@@H](Cc2ccccc2)C(=O)O)C1=O`: the result in data set [1] was inactive. In addition, in data set [2], the Stability result is “Unstable”. For the compound `CC[C@H](C)[C@H](NC(=O)[C@H](Cc1ccc(O)cc1)NC(=O)[C@@H](CN)C(C)C)C(=O)N[C@H]1Cc2c([nH]c3ccccc23)CN(CC(=O)N[C@@H](Cc2ccccc2)C(=O)O)C1=O`, in data set [1], the outcome was inactive. The Stability result in data set [2] is “Stable”. The corresponding values for `CC[C@H](C)[C@H](NC(=O)[C@H](Cc1ccc(O)cc1)NC(=O)[C@@H](N)C(C)C)C(=O)N[C@H]1Cc2ccccc2CN(CC(=O)N[C@@H](Cc2ccccc2)C(=O)O)C1=O` are “inactive” and “Unstable”. The Ki is the equilibrium dissociation constant of an inhibitor or competing ligand from its target. Consider `CC[C@H](C)[C@H](NC(=O)[C@H](Cc1ccc(O)cc1)NC(=O)[C@@H](CN)C(C)C)C(=O)N[C@H]1Cc2ccccc2CN(CC(=O)N[C@@H](Cc2ccccc2)C(=O)O)C1=O`, for which, in data set [1], the outcome was Active. Moreover, the Ki in data set [3] was 141 nM. For the same compound, the Stability entry in data set [2] is given as “Stable”. On to `CC[C@H](C)[C@H](NC(=O)[C@H](Cc1ccc(O)cc1)NC(=O)[C@@H](N)C(C)C)C(=O)N1Cc2[nH]cnc2C[C@H]1C(=O)N1CCC[C@H]1C(=O)N[C@@H](Cc1ccccc1)C(=O)O` (H-VYI[X1]PF-OH), for which the result in data set [1] was inactive.

For `CC[C@H](C)[C@H](NC(=O)[C@H](Cc1ccc(O)cc1)NC(=O)[C@@H](N)C(C)C)C(=O)N1Cc2ccccc2C[C@H]1C(=O)N1CCC[C@H]1C(=O)N[C@@H](Cc1ccccc1)C(=O)O` (H-VYI[Tic]PF-OH), in data set [1], the result was inactive.
